Source: ChEMBL document CHEMBL4613238, “Synthesis and biological activity of thieno[3,2-d]pyrimidines as potent JAK3 inhibitors for the treatment of idiopathic pulmonary fibrosis” (Bioorg Med Chem, 2020)
One block for each compound: values may come before it. Active and inactive are the calls of the source. No cut-off for these calls is given here.

Key:
Mus musculus [1] = assay: Antifibrotic activity against bleomycin-induced pulmonary fibrosis C57BL/6J mouse model assessed as reduction in alveolar septal swelling at 120 mg/kg, po administered via gavage qd for 14 days at 3 days post bleomycin challenge by hematoxylin and eosin staining based light microscopic analysis; format: functional, organism-based
Procedure, shortened: (§1)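 Intratracheal bleomycin (33 μg) was given to female C57BL/6J mice. Oral gavage started 3 days later and continued once daily for 14 days, with 1.4% DMSO saline as vehicle; n=8. Lungs were formalin-fixed for 24 h and paraffin-embedded. 5 μm sections were H&E-stained and examined by light microscopy at 200×.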

Mus musculus [2] = assay: Antifibrotic activity against bleomycin-induced pulmonary fibrosis C57BL/6J mouse model assessed as reduction in lung coefficient at 120 mg/kg, po administered via gavage qd for 14 days at 3 days post bleomycin challenge; format: functional, organism-based
Procedure, shortened: (§2)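 Bleomycin was given intratracheally (33 μg) to female C57BL/6J mice, 5‒6 weeks old. Daily oral gavage followed for 14 days from day 3, with 1.4% DMSO saline vehicle; n=8 per group. Fresh lungs were weighed and lung index was calculated as lung weight/body weight × 100.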

Mus musculus [3] = assay: Antifibrotic activity against bleomycin-induced pulmonary fibrosis C57BL/6J mouse model assessed as reduction in oxidative stress by measuring reduction in MDA level in plasma at 120 mg/kg, po administered via gavage qd for 14 days at 3 days post bleomycin challenge; format: functional, organism-based
Procedure, shortened: (§3)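 After 33 μg intratracheal bleomycin, female C57BL/6J mice were gavaged once daily for 14 days from day 3 (vehicle saline, 1.4% DMSO; n=8). MDA was measured in heparinized plasma with a kit by absorbance at 532 nm; mean ± SEM.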

Mus musculus [4] = assay: Antifibrotic activity against bleomycin-induced pulmonary fibrosis C57BL/6J mouse model assessed as reduction in IL6 expression in plasma at 120 mg/kg, po administered via gavage qd for 14 days at 3 days post bleomycin challenge by FACSCalibur flow cytometry; format: functional, organism-based
Procedure, shortened: (§4)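 Female C57BL/6J mice (5‒6 weeks, 20‒25 g) were given 33 μg bleomycin intratracheally in saline under isoflurane. From day 3 they received oral gavage once daily for 14 days, with saline containing 1.4% DMSO as vehicle; n=8 per group. Vena cava blood was heparinized and spun at 3000 rpm for 10 min, and plasma was stored at −20 °C. IL-6, IL-17A and TNF-α were measured by flow cytometry; mean ± SEM.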

Mus musculus [5] = assay: Antifibrotic activity against bleomycin-induced pulmonary fibrosis C57BL/6J mouse model assessed as reduction in IL17A expression in plasma at 120 mg/kg, po administered via gavage qd for 14 days at 3 days post bleomycin challenge by FACSCalibur flow cytometry; format: functional, organism-based; procedure, shortened: as §4
Mus musculus [6] = assay: Antifibrotic activity against bleomycin-induced pulmonary fibrosis C57BL/6J mouse model assessed as reduction in TNF-alpha expression in plasma at 120 mg/kg, po administered via gavage qd for 14 days at 3 days post bleomycin challenge by FACSCalibur flow cytometry; format: functional, organism-based; procedure, shortened: as §4
[7] = biological target: T1, Tyrosine-protein kinase JAK3 (Homo sapiens, UniProt P52333); assay: Inhibition of recombinant human N-terminal GST-tagged JAK3 (781 to end residues) expressed in baculovirus infected Sf9 cells using poly (Glu,Tyr) 4:1 as substrate incubated for 60 mins in presence of ATP by ADP-Glo kinase assay
T1 sequence (P52333 whole entry): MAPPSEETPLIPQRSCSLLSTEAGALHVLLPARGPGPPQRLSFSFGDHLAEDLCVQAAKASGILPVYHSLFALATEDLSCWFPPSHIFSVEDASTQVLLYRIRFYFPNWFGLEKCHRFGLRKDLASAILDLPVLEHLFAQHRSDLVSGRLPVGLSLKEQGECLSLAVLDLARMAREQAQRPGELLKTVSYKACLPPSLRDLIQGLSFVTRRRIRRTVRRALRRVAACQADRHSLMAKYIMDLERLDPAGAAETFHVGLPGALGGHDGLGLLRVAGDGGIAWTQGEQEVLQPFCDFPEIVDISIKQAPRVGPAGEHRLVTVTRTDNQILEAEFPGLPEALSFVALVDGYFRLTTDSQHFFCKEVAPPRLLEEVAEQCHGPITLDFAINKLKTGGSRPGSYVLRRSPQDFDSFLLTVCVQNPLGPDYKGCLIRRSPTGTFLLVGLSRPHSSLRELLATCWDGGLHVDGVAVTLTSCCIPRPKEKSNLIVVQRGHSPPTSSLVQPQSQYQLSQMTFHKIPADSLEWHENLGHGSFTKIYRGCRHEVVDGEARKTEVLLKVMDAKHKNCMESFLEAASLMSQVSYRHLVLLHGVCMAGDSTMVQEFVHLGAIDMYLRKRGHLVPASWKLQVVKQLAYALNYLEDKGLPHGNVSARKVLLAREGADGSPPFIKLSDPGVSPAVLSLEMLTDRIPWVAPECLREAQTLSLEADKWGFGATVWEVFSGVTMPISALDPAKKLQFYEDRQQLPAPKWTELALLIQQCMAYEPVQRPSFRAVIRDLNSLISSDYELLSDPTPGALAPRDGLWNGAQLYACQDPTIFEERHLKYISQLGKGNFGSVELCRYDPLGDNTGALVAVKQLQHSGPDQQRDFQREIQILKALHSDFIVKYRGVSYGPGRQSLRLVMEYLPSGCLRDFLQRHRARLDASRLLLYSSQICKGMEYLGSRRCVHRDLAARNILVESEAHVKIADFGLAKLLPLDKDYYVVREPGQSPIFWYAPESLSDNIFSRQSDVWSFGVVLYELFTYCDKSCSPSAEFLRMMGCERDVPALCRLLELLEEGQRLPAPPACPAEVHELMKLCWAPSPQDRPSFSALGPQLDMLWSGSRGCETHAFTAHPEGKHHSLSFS
Procedure, shortened: (§5)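 ADP-Glo luminescent assay run at compound concentrations of 0.1, 1, 10, 100 and 1000 nM. The kinase reaction ran in 1× kinase buffer for 60 min at room temperature. ADP-Glo reagent was then added to stop the reaction and deplete ATP (40 min, RT), followed by detection reagent (30 min, RT) and a luminescence read. IC50s came from curve fitting; means of three experiments.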

[8] = biological target: T2, Tyrosine-protein kinase BTK (Homo sapiens, UniProt Q06187); assay: Inhibition of BTK (unknown origin) by ADP-Glo kinase assay; procedure, shortened: as §5
[9] = Cytotoxicity against human NHBE cells assessed as reduction in cell viability by CCK8 assay; format: cell-based
Procedure, shortened: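 Human bronchial epithelial (HBE) cells were tested for growth inhibition by CCK-8 assay. IC50 values are means of three separate experiments.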

Mus musculus [10] = assay: Antifibrotic activity against bleomycin-induced pulmonary fibrosis C57BL/6J mouse model assessed as reduction in alveolar septal swelling at 30 to 60 mg/kg, po administered via gavage qd for 14 days at 3 days post bleomycin challenge by hematoxylin and eosin staining based light microscopic analysis; format: functional, organism-based; procedure, shortened: as §1
Mus musculus [11] = assay: Antifibrotic activity against po dosed bleomycin-induced pulmonary fibrosis C57BL/6J mouse model assessed as reduction in alveolar septal swelling administered via gavage qd for 14 days at 3 days post bleomycin challenge by hematoxylin and eosin staining based light microscopic analysis; format: functional, organism-based; procedure, shortened: as §1
Mus musculus [12] = assay: Antifibrotic activity against bleomycin-induced pulmonary fibrosis C57BL/6J mouse model assessed as reduction in lung coefficient at 30 to 60 mg/kg, po administered via gavage qd for 14 days at 3 days post bleomycin challenge; format: functional, organism-based; procedure, shortened: as §2
Mus musculus [13] = assay: Antifibrotic activity against bleomycin-induced pulmonary fibrosis C57BL/6J mouse model assessed as reduction in collagen deposition by measuring hydroxyproline content in lungs at 60 mg/kg, po administered via gavage qd for 14 days at 3 days post bleomycin challenge by hydroxyproline assay; format: functional, organism-based
Procedure, shortened: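 Bleomycin model in female C57BL/6J mice: 33 μg intratracheal, then daily oral dosing for 14 days beginning on day 3, vehicle saline with 1.4% DMSO, n=8. Lungs were perfused with saline and lavaged with PBS/1 mM EDTA. The left lobe was assayed for hydroxyproline with a kit by absorbance at 550 nm; mean ± SEM.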

Mus musculus [14] = assay: Antifibrotic activity against bleomycin-induced pulmonary fibrosis C57BL/6J mouse model assessed as reduction in IL6 expression in plasma at 30 to 60 mg/kg, po administered via gavage qd for 14 days at 3 days post bleomycin challenge by FACSCalibur flow cytometry; format: functional, organism-based; procedure, shortened: as §4
Mus musculus [15] = assay: Antifibrotic activity against bleomycin-induced pulmonary fibrosis C57BL/6J mouse model assessed as reduction in IL17A expression in plasma at 30 to 60 mg/kg, po administered via gavage qd for 14 days at 3 days post bleomycin challenge by FACSCalibur flow cytometry; format: functional, organism-based; procedure, shortened: as §4
Mus musculus [16] = assay: Antifibrotic activity against bleomycin-induced pulmonary fibrosis C57BL/6J mouse model assessed as reduction in TNF-alpha expression in plasma at 30 to 60 mg/kg, po administered via gavage qd for 14 days at 3 days post bleomycin challenge by FACSCalibur flow cytometry; format: functional, organism-based; procedure, shortened: as §4
Mus musculus [17] = assay: Antifibrotic activity against bleomycin-induced pulmonary fibrosis C57BL/6J mouse model assessed as reduction in oxidative stress by measuring reduction in MDA level in plasma at 60 mg/kg, po administered via gavage qd for 14 days at 3 days post bleomycin challenge; format: functional, organism-based; procedure, shortened: as §3
Mus musculus [18] = assay: Antifibrotic activity against bleomycin-induced pulmonary fibrosis C57BL/6J mouse model assessed as reduction in air-sacculitis at 30 to 60 mg/kg, po administered via gavage qd for 14 days at 3 days post bleomycin challenge by hematoxylin and eosin staining based light microscopic analysis; format: functional, organism-based; procedure, shortened: as §1
Mus musculus [19] = assay: Antifibrotic activity against bleomycin-induced pulmonary fibrosis C57BL/6J mouse model assessed as reduction in collagen deposition in lungs at 60 mg/kg, po administered via gavage qd for 14 days at 3 days post bleomycin challenge by Masson's Trichrome staining analysis; format: functional, organism-based
Procedure, shortened: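 Female C57BL/6J mice received 33 μg intratracheal bleomycin, then once-daily gavage for 14 days from day 3 (1.4% DMSO saline vehicle; n=8). Lungs were fixed in formalin for 24 h and paraffin-embedded. 5 μm sections were stained with Masson's trichrome and viewed by light microscopy at 200×.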

[20] = biological target: T1, Tyrosine-protein kinase JAK3; assay: Inhibition of JAK3 (unknown origin)
[21] = biological target: T2, Tyrosine-protein kinase BTK; assay: Inhibition of BTK (unknown origin)
[22] = biological target: Epidermal growth factor receptor (Homo sapiens, UniProt P00533); assay: Inhibition of EGFR (unknown origin)
Sequence of Epidermal growth factor receptor (P00533 whole entry): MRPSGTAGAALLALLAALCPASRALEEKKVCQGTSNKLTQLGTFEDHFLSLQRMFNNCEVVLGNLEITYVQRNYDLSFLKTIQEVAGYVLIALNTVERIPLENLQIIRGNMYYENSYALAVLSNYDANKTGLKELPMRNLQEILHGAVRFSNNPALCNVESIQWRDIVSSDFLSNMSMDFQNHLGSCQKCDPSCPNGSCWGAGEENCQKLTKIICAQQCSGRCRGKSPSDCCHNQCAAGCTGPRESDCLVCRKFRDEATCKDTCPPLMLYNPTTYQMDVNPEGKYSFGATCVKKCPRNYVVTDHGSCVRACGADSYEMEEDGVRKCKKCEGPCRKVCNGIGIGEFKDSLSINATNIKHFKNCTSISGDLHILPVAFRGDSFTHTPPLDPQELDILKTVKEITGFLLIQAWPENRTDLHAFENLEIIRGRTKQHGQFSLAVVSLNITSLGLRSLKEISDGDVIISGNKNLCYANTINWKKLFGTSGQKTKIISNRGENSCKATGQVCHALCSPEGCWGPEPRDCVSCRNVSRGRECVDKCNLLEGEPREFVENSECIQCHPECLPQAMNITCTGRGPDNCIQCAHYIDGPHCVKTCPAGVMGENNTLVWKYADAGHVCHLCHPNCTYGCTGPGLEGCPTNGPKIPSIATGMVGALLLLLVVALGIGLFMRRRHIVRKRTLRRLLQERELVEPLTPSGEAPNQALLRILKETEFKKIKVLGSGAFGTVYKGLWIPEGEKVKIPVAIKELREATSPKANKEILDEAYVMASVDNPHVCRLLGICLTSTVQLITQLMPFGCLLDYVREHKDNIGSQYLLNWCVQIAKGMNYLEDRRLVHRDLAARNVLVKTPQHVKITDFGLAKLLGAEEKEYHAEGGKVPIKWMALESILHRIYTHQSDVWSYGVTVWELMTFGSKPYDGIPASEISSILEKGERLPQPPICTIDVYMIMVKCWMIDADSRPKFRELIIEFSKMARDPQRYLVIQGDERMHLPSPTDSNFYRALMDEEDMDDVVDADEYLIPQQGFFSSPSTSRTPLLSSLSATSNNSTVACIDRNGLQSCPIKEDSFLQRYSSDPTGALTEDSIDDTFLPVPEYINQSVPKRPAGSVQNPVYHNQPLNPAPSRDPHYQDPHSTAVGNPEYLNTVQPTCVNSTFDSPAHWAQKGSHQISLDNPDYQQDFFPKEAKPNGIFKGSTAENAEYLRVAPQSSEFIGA

T2 sequence (Q06187 whole entry): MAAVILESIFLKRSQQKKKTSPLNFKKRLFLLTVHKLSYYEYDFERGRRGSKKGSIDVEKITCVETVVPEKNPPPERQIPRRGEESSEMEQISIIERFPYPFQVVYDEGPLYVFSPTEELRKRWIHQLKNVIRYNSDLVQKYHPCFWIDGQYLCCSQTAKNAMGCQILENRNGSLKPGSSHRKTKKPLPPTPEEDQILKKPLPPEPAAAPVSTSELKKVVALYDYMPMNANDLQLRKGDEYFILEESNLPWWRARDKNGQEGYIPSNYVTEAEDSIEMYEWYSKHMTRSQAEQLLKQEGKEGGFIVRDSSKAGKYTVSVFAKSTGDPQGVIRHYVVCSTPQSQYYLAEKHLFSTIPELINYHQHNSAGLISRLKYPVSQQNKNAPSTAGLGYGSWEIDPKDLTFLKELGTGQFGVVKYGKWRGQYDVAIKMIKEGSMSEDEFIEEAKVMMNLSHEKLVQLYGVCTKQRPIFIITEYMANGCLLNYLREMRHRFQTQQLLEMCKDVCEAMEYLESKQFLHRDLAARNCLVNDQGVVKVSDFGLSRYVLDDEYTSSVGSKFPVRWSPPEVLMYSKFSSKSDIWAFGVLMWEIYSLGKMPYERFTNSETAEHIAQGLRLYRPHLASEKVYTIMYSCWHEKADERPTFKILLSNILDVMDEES

IC50 [7]: 89.2 nM | IC50 [8]: > 100 nM
Compound: C=CC(=O)Nc1cccc(Oc2nc(Nc3ccc(OCCCN4CCOCC4)cc3)nc3ccsc23)c1
IC50 [9]: > 40000 nM

IC50 [7]: 46 nM | IC50 [8]: > 100 nM
Compound: C=CC(=O)Nc1cccc(Oc2nc(Nc3ccc(SCCCN4CCOCC4)cc3)nc3ccsc23)c1
IC50 [9]: > 40000 nM

Second part, the compound before the results:

Compound: Cc1ccc(=O)n(-c2ccccc2)c1
Activity (Mus musculus [1]): Active | Activity (Mus musculus [2]): Active | Activity (Mus musculus [3]): Active | Activity (Mus musculus [4]): Active | Activity (Mus musculus [5]): Active | Activity (Mus musculus [6]): Active

Compound: C=CC(=O)Nc1cccc(Oc2nc(Nc3ccc(OCCCN4CCOCC4)c(Cl)c3)nc3ccsc23)c1
IC50 [7]: 1.38 nM | IC50 [8]: ≥ 62.4 nM | IC50 [9]: 39000 nM | Activity (Mus musculus [10]): Active | Activity (Mus musculus [11]): Dose-dependent effect | Activity (Mus musculus [12]): Active | Activity (Mus musculus [13]): Active | Activity (Mus musculus [14]): Active | Activity (Mus musculus [15]): Active | Activity (Mus musculus [16]): Active | Activity (Mus musculus [17]): Active | Activity (Mus musculus [18]): Active | Activity (Mus musculus [19]): Active

Compound: C=CC(=O)Nc1cccc(Nc2nc(Nc3ccc(NC(=O)CN4CCOCC4)cc3)ncc2Cl)c1
IC50 [20]: < 10 nM | IC50 [21]: < 10 nM | IC50 [22]: < 10 nM

Compound: C=CC(=O)Nc1cccc(Oc2nc(Nc3ccc(CN4CCOCC4)cc3)nc3ccsc23)c1
IC50 [7]: 85.3 nM | IC50 [8]: > 100 nM | IC50 [9]: 12800 nM
